Results taken from ChEMBL document CHEMBL1149291, “Discovery of N-(2-chloro-6-methyl- phenyl)-2-(6-(4-(2-hydroxyethyl)- piperazin-1-yl)-2-methylpyrimidin-4-ylamino)thiazole-5-carboxamide (BMS-354825), a dual Src/Abl kinase inhibitor with potent antitumor activity in preclinical assays” (J Med Chem, 2004).

Experiments:
[1] = AUC (0-4 hrs) in BALB/c mouse at 50 mg/kg, po after 4 hrs; format: ADME, organism-based; parameters: time < 4 hr, dose 50 mg/kg, route oral; conditions: plasma
How it was run: (§1)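 Mouse 4 h oral exposure screen: oral dose of 50 mg/kg given as a solution in 1:1 propylene glycol:water. Plasma drug levels followed over 4 h, giving AUC(0-4h), peak concentration (Cmax) and the concentration at 4 h.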

[2] = Cmax in BALB/c mouse at 50 mg/kg, po after 4 hrs; format: ADME, organism-based; parameters: dose 50 mg/kg, route oral; conditions: in vivo; how it was run: as §1
K562 = test: Antiproliferative activity against human K562 cells after 72 hrs; format: functional, cell-based; conditions: K562, 72 h
MDA-MB-231 = test: cells; conditions: Homo sapiens, MDA-MB-231, 72 h
[3] = Plasma concentration in BALB/c mouse at 50 mg/kg, po after 4 hrs; format: ADME, organism-based; parameters: dose 50 mg/kg, route oral; how it was run: as §1
WiDr = test: cells; conditions: Homo sapiens, 72 h
PC-3 = test: cells; conditions: Homo sapiens, PC-3, 72 h
[4] = (§2) Protein binding in human serum at 10 uM; format: ADME, cell-free; conditions: read-out: PPB (converted)
How it was run: (§3)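 Binding to human serum proteins measured at a compound concentration of 10 μM.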

[5] = AUC (total) in Sprague-Dawley rat at 10 mg/kg, iv; format: ADME, organism-based; parameters: dose 10 mg/kg, route intravenous; conditions: plasma
How it was run: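 Sprague–Dawley rats; single 10 mg/kg intravenous dose as a solution in citric acid buffer at pH 4.6. Total plasma AUC (μM·h) taken from the pharmacokinetic profile alongside Cmax, t1/2, MRT, clearance and Vss.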

[6] = Cmax in Sprague-Dawley rat at 10 mg/kg, iv; format: ADME, organism-based; parameters: dose 10 mg/kg, route intravenous; conditions: in vivo
How it was run: (§4)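 Sprague–Dawley rats each given 10 mg/kg of compound, either intravenously or orally, in separate arms. Pharmacokinetic parameters were reported for each route as means with a variability term in parentheses. These were Cmax, Tmax, AUCtot, t1/2, MRT, and, for the iv dose, Cl and Vss. Oral bioavailability (Fpo) was reported for the oral arm.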

[7] = Tmax in Sprague-Dawley rat at 10 mg/kg, po; format: ADME, organism-based; parameters: dose 10 mg/kg, route oral; conditions: in vivo
How it was run: (§5)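 Sprague-Dawley rats dosed at 10 mg/kg, either iv or orally, with drug as a solution in citric acid buffer pH 4.6. Parameters derived from plasma levels: Cmax, Tmax, AUCtot, t1/2, MRT, clearance, Vss, and oral bioavailability.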

[8] = AUC (total) in Sprague-Dawley rat at 10 mg/kg, po; format: ADME, organism-based; parameters: dose 10 mg/kg, route oral; conditions: plasma
How it was run: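 Sprague–Dawley rats; single 10 mg/kg oral dose given as a solution. Total plasma AUC (μM·h) taken from the pharmacokinetic profile alongside Cmax, Tmax, t1/2 and MRT.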

Rattus norvegicus [9] = test: Clearance in Sprague-Dawley rat at 10 mg/kg, iv; format: ADME, organism-based; parameters: dose 10 mg/kg, route intravenous; conditions: in vivo; how it was run: as §5
[10] = Mean residence time in Sprague-Dawley rat at 10 mg/kg, po; format: ADME, organism-based; parameters: dose 10 mg/kg, route oral; conditions: in vivo; how it was run: as §5
Rattus norvegicus [11] = test: Oral bioavailability in Sprague-Dawley rat at 10 mg/kg, po; format: ADME, organism-based; conditions: in vivo; how it was run: as §4
Mus musculus = species: Mus musculus; test: Toxicity in nude mouse; format: organism-based; conditions: in vivo
How it was run: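 K562 cells implanted subcutaneously in nude mice and staged to about 300 mg tumors. Oral dosing once daily at 5 or 50 mg/kg on a 5 day on/2 day off schedule for two cycles. Toxicity scored as animal deaths or lack of weight gain.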

[12] = Mean residence time in Sprague-Dawley rat at 10 mg/kg, iv; format: ADME, organism-based; parameters: dose 10 mg/kg, route intravenous; conditions: in vivo; how it was run: as §5
Serum = test: as §2; format: ADME, cell-free; conditions: 10 µM; how it was run: as §3
[13] = Cmax in Sprague-Dawley rat at 10 mg/kg, po; format: ADME, organism-based; parameters: dose 10 mg/kg, route oral; conditions: in vivo; how it was run: as §4
[14] = Volume of distribution in Sprague-Dawley rat at 10 mg/kg, iv; format: ADME, organism-based; parameters: dose 10 mg/kg, route intravenous; conditions: in vivo, read-out: Vss; how it was run: as §5

Compound Cc1nc(NCCO)cc(Nc2ncc(C(=O)Nc3c(C)cccc3Cl)s2)n1 has an AUC(0-t) at 4 h [1] of 1.5 µM·h, a Cmax [2] of 800 nM and an IC50 (K562) of under 4 nM. It also gave an IC50 (MDA-MB-231) of 140 nM, a concentration at 4 h [3] of 170 nM and an IC50 (WiDr) of 210 nM. For the same compound, the IC50 (PC-3) was 27 nM.
In the case of Cc1cccc(Cl)c1NC(=O)c1cnc(Nc2cc(NCCN3CCOCC3)ncn2)s1, the AUC(0-t) at 4 h [1] is reported as 17 µM·h, the Cmax [2] is reported as 9600 nM and the IC50 (K562) is reported as under 2 nM. For the same compound, the IC50 (MDA-MB-231) was 170 nM, the concentration at 4 h [3] was 1900 nM and the IC50 (WiDr) was 270 nM. For the same compound, the IC50 (PC-3) was 82 nM.
Compound Cc1cccc(Cl)c1NC(=O)c1cnc(Nc2cc(N3CCOCC3)ncn2)s1 has an AUC(0-t) at 4 h [1] of 1.7 µM·h, a Cmax [2] of 960 nM and an IC50 (K562) of under 3 nM. It also gave an IC50 (MDA-MB-231) of 45 nM, a concentration at 4 h [3] of 220 nM and an IC50 (WiDr) of 270 nM. For the same compound, the IC50 (PC-3) was 24 nM.
For Cc1nc(Nc2ncc(C(=O)Nc3c(C)cccc3Cl)s2)cc(N2CCC(CO)CC2)n1, the AUC(0-t) at 4 h [1] was 3.5 µM·h, the Cmax [2] was 2500 nM and the IC50 (K562) was under 1 nM. The IC50 (MDA-MB-231) was 9 nM, the concentration at 4 h [3] was 180 nM and the IC50 (WiDr) was 41 nM. For the same compound, the IC50 (PC-3) was 11 nM.
In the case of Cc1nc(NCCCN2CCOCC2)cc(Nc2ncc(C(=O)Nc3c(C)cccc3Cl)s2)n1, the AUC(0-t) at 4 h [1] is reported as 11 µM·h, the Cmax [2] is reported as 3100 nM and the IC50 (K562) is reported as under 2 nM. For the same compound, the IC50 (MDA-MB-231) was 23 nM, the fraction unbound at 10 µM [4] was 0.08 and the concentration at 4 h [3] was 3100 nM. For the same compound, the IC50 (WiDr) was 27 nM and the IC50 (PC-3) was 14 nM.
In the case of Cc1nc(Nc2ncc(C(=O)Nc3c(C)cccc3Cl)s2)cc(N2CCOCC2)n1, the AUC(0-t) at 4 h [1] is reported as 0.16 µM·h, the Cmax [2] is reported as 67 nM and the IC50 (K562) is reported as under 3 nM. The IC50 (MDA-MB-231) was 16 nM, the concentration at 4 h [3] was 37 nM and the IC50 (WiDr) was 27 nM. The IC50 (PC-3) was 3.6 nM.
Cc1nc(NCCN2CCOCC2)cc(Nc2ncc(C(=O)Nc3c(C)cccc3Cl)s2)n1 showed an AUC(0-t) at 4 h [1] of 3.1 µM·h, a Cmax [2] of 2200 nM and an IC50 (K562) of under 1 nM. For the same compound, the IC50 (MDA-MB-231) was 47 nM, the concentration at 4 h [3] was 280 nM and the IC50 (WiDr) was 180 nM. For the same compound, the IC50 (PC-3) was 25 nM.
With Cc1cccc(Cl)c1NC(=O)c1cnc(Nc2cccc(NCCCn3ccnc3)n2)s1 the AUC(0-t) at 4 h [1] was 0.16 µM·h, the Cmax [2] was 88 nM and the IC50 (K562) was under 3 nM. The IC50 (MDA-MB-231) was under 3 nM, the fraction unbound at 10 µM [4] was 0.01 and the concentration at 4 h [3] was 33 nM. It also gave an IC50 (WiDr) of 4.1 nM and an IC50 (PC-3) of 2.8 nM.
In the case of Cc1cc(Nc2ncc(C(=O)Nc3c(C)cccc3Cl)s2)nc(C)n1, the IC50 (K562) is reported as 1.6 nM and the IC50 (PC-3) is reported as 67 nM.
For Cc1cccc(Cl)c1NC(=O)c1cnc(Nc2cccc(NCCCN3CCOCC3)n2)s1, the AUC(0-t) at 4 h [1] was 13 µM·h, the Cmax [2] was 8600 nM and the IC50 (K562) was under 2 nM. For the same compound, the IC50 (MDA-MB-231) was 34 nM, the concentration at 4 h [3] was 1100 nM and the IC50 (WiDr) was 32 nM. The IC50 (PC-3) was 10 nM.
Cc1nc(Nc2ncc(C(=O)Nc3c(C)cccc3Cl)s2)cc(N2CCN(CCO)CC2)n1.O [DASATINIB] gave an AUC [5] of 13.9 µM·h, a Cmax [6] of 13200 nM and an AUC(0-t) at 4 h [1] of 4.8 µM·h. For the same compound, the Cmax [2] was 2700 nM, the Tmax [7] was 2.2 h and the IC50 (K562) was under 1 nM. The AUC [8] was 3.8 µM·h, the clearance (Rattus norvegicus [9]) was 26.4 mL/min/kg and the IC50 (MDA-MB-231) was 12 nM. For the same compound, the MRT [10] was 6.7 h, the F (Rattus norvegicus [11]) was 27% and the Activity (Mus musculus) was “Non-toxic”. For the same compound, the MRT [12] was 4.1 h, the PPB (Serum) was 91% and the concentration at 4 h [3] was 700 nM. It also gave a Cmax [13] of 500 nM, a Vd [14] of 6.3 L/kg and an IC50 (WiDr) of 52 nM. The IC50 (PC-3) was 9.4 nM.
Compound Cc1cccc(Cl)c1NC(=O)c1cnc(Nc2cccc(NCCO)n2)s1 has an AUC(0-t) at 4 h [1] of 7.2 µM·h, a Cmax [2] of 7000 nM and an IC50 (K562) of under 3 nM. It also gave an IC50 (MDA-MB-231) of 3.1 nM, a fraction unbound at 10 µM [4] of 0.08 and a concentration at 4 h [3] of 300 nM. The IC50 (WiDr) was 7.9 nM and the IC50 (PC-3) was 13 nM.
